{"data": "Published values gathered from unrelated publications", "RPS6KA4 N-terminal kinase domain": "Ribosomal protein S6 kinase alpha-4, N-terminal kinase domain (RPS6KA4, Homo sapiens, UniProt O75676)", "RPS6KA4": "Ribosomal protein S6 kinase alpha-4 (RPS6KA4, Homo sapiens, UniProt O75676)", "RPS6KA4 C-terminal kinase domain": "Ribosomal protein S6 kinase alpha-4, C-terminal kinase domain (RPS6KA4, Homo sapiens, UniProt O75676)", "note": "Lines come from different studies, so protocols differ."}
{"Compound": "CN(C)c1nccc(-c2cnn3ncccc23)n1", "target": "RPS6KA4 N-terminal kinase domain", "assay": "binding, competition with immobilised ligand", "conditions": "1 µM", "quantity": "remaining binding", "result": "82%"}
{"Compound": "CC(C)CC(=O)N1CCc2nc(-c3ccc(Br)cc3)nc(N(C)Cc3ccccc3)c2C1", "target": "RPS6KA4 N-terminal kinase domain", "assay": "cell-free assay, competition with immobilised ligand", "conditions": "0.1 µM", "quantity": "remaining binding", "result": "74%"}
{"Compound": "COc1cc2ncnc(Nc3ccc(Oc4ccccc4)cc3C)c2cc1OC", "target": "RPS6KA4", "assay": "enzyme activity, inhibitor", "conditions": "1 µM", "quantity": "inhibition", "result": "1%"}
{"Compound": "CNC(=O)c1cc(Oc2ccc(NC(=O)Nc3ccc(Cl)c(C(F)(F)F)c3)cc2)ccn1", "target": "RPS6KA4", "assay": "cell-free assay", "conditions": "0.5 µM", "quantity": "remaining signal", "result": "97.7%"}
{"Compound": "Cc1cc(C)c(-n2ccn3nc(-c4cccnc4)cc23)cc1NC(=O)c1cc(C#N)cc(S(F)(F)(F)(F)F)c1", "target": "RPS6KA4 C-terminal kinase domain", "assay": "cell-free assay, competition with immobilised ligand", "conditions": "0.1 µM", "quantity": "remaining binding", "result": "79.3%"}
{"Compound": "CC/C(=N\\NC(=O)NCc1cccc(O)c1)c1ccc(O)c(C)c1O", "target": "RPS6KA4", "assay": "enzyme activity, inhibitor", "conditions": "0.1 µM", "quantity": "inhibition", "result": "59.4%"}
{"Compound": "Cc1ccc(Nc2nccc(N(C)c3ccc4c(C)n(C)nc4c3)n2)cc1S(N)(=O)=O", "target": "RPS6KA4", "assay": "enzyme activity, inhibitor", "conditions": "0.5 µM", "quantity": "remaining activity", "result": "102%"}
{"Compound": "Cn1cncc1C1=CN(c2ncnc3[nH]cnc23)CCS1", "target": "RPS6KA4", "assay": "enzyme activity, inhibitor, radiometric", "conditions": "2 µM", "quantity": "inhibition", "result": "75.5%"}
{"Compound": "CC(C)c1ccc(NC(=O)c2cccs2)c(-c2nc3ccccc3[nH]c2=O)c1", "target": "RPS6KA4", "assay": "enzyme activity, inhibitor", "conditions": "1 µM", "quantity": "activity vs control", "result": "96%"}
{"Compound": "CN(C)c1nccc(-c2cnc3ncccn23)n1", "target": "RPS6KA4 N-terminal kinase domain", "assay": "binding, competition with immobilised ligand", "conditions": "1 µM", "quantity": "remaining binding", "result": "80%"}
{"Compound": "CC(C)(O)[C@H]1CC[C@H](Nc2ccc3ncc(-c4cccc(C(F)(F)F)c4)n3n2)CC1", "target": "RPS6KA4", "assay": "enzyme activity, inhibitor", "conditions": "1 µM", "quantity": "remaining activity", "result": "92.4%"}
{"Compound": "CN(c1nccc(-c2cnn3ncccc23)n1)C1CC1", "target": "RPS6KA4 N-terminal kinase domain", "assay": "binding, competition with immobilised ligand", "conditions": "1 µM", "quantity": "remaining binding", "result": "100%"}
{"Compound": "Cc1cnc(NC2CCOCC2)nc1-n1cnc(C(=O)NC(CN)c2cc(F)cc(Cl)c2)c1 (stereo not shown)", "target": "RPS6KA4", "assay": "enzyme activity, inhibitor, radiometric", "conditions": "1 µM", "quantity": "remaining activity", "result": "80%"}
{"Compound": "CN1CC(Oc2cnc(C#N)cc2-c2ccn3nc(NC(=O)C4CC4)cc3c2)C1", "target": "RPS6KA4", "assay": "enzyme activity, inhibitor", "conditions": "1 µM", "quantity": "inhibition", "result": "-1%"}
{"Compound": "C[C@@H]1CCN(c2nccc(-c3cnn4ncccc34)n2)C1", "target": "RPS6KA4 N-terminal kinase domain", "assay": "binding, competition with immobilised ligand", "conditions": "1 µM", "quantity": "remaining binding", "result": "60%"}
{"Compound": "COc1cccc2c(NCc3ccccc3)nc(-n3c(N)nc4ccccc43)nc12", "target": "RPS6KA4 N-terminal kinase domain", "assay": "target engagement in cells, inhibitor, chemoproteomics", "conditions": "20 mM", "quantity": "inhibition", "result": "7.3%"}
{"Compound": "CCS(=O)(=O)c1cc2cc(C[C@](O)(CC(C)(C)c3ccc(F)cc3C(N)=O)C(F)(F)F)[nH]c2cn1", "target": "RPS6KA4 C-terminal kinase domain", "assay": "cell-free assay, competition with immobilised ligand", "conditions": "1 µM", "quantity": "remaining binding", "result": "94%"}
{"Compound": "COc1cc(Cl)c(C(=O)N[C@@H](CN[C@H]2CC[C@@H](N)CC2)Cc2ccc(C#N)cc2)cc1-c1ccc(CN[C@H](C)c2ccc(C)cc2)o1", "target": "RPS6KA4", "assay": "enzyme activity, inhibitor", "conditions": "1 µM", "quantity": "remaining activity", "result": "77%"}
{"Compound": "CCN(CC)CCNC(=O)c1c(C)[nH]c(/C=C2\\C(=O)Nc3ccc(F)cc32)c1C", "target": "RPS6KA4", "assay": "cell-free assay", "conditions": "0.5 µM", "quantity": "remaining signal", "result": "50.8%"}
{"Compound": "C[C@H](NC(=O)c1cnc2n1[C@](C)(Cc1ccc(C#N)cc1)C(=O)N2c1cc(Cl)c(F)c(Cl)c1)C(=O)NC1(c2ccccn2)CC1", "target": "RPS6KA4 C-terminal kinase domain", "assay": "cell-free assay, competition with immobilised ligand", "conditions": "1 µM", "quantity": "remaining binding", "result": "92%"}
{"Compound": "c1ccc(CNc2nc(N3CCOc4ccccc43)nc3c2CCCC3)cc1", "target": "RPS6KA4 N-terminal kinase domain", "assay": "target engagement in cells, inhibitor, chemoproteomics", "conditions": "20 mM", "quantity": "inhibition", "result": "2.6%"}
{"Compound": "Cc1ccc(NC(=O)c2ccc(C)c(C(F)(F)F)c2)cc1C#Cc1nn(C2CCC(O)CC2)c2ncnc(N)c12 (stereo not shown)", "target": "RPS6KA4", "assay": "cell-free assay", "conditions": "10 µM", "quantity": "remaining signal", "result": "70%"}
{"Compound": "Cc1nc(Cc2cccc(C(F)(F)F)c2)sc1-c1ccc(C(N)=O)nc1", "target": "RPS6KA4 C-terminal kinase domain", "assay": "cell-free assay, competition with immobilised ligand", "conditions": "1 µM", "quantity": "remaining binding", "result": "100%"}
{"Compound": "Nc1ncnc2occ(-c3ccc(NC(=O)Nc4cc(C(F)(F)F)ccc4F)cc3)c12", "target": "RPS6KA4 C-terminal kinase domain", "assay": "cell-free assay, inhibitor", "conditions": "20 µM", "quantity": "remaining signal", "result": "68%"}
{"Compound": "Cc1cc(-n2nc(Cc3cc(F)cc(C(F)(F)F)c3)nc2C)ccc1C(N)=O", "target": "RPS6KA4 N-terminal kinase domain", "assay": "cell-free assay, competition with immobilised ligand", "conditions": "1 µM", "quantity": "remaining binding", "result": "95%"}
{"Compound": "N[C@H]1CCN(c2nccc(-c3cnn4ncccc34)n2)C1", "target": "RPS6KA4 N-terminal kinase domain", "assay": "binding, competition with immobilised ligand", "conditions": "1 µM", "quantity": "remaining binding", "result": "91%"}
{"Compound": "O=C(Nc1cccnn1)N1CC(C/C=C/c2cncc(Oc3ccc(C(F)(F)F)cn3)n2)C1", "target": "RPS6KA4 C-terminal kinase domain", "assay": "cell-free assay, competition with immobilised ligand", "conditions": "1 µM", "quantity": "remaining binding", "result": "92%"}
{"Compound": "O=C(Nc1cnn(-c2csc(C(=O)NC3COC3)c2)c1)Nc1c(F)cccc1Cl", "target": "RPS6KA4", "assay": "enzyme activity, inhibitor", "conditions": "5 µM", "quantity": "remaining activity", "result": "99.8%"}
{"Compound": "COc1cc2c(N3CCN(C(=O)Nc4ccc(OC(C)C)cc4)CC3)ncnc2cc1OCCCN1CCCCC1", "target": "RPS6KA4", "assay": "cell-free assay", "conditions": "0.5 µM", "quantity": "remaining signal", "result": "120%"}
{"Compound": "O=C(N[C@H]1CCCCC/C=C\\C2C[C@@]2(C(=O)O)NC(=O)[C@@H]2C[C@@H](Oc3ccncc3)CN2C1=O)OC1CCCC1 (stereo partly shown)", "target": "RPS6KA4 N-terminal kinase domain", "assay": "binding, competition with immobilised ligand", "conditions": "1 µM", "quantity": "remaining binding", "result": "100%"}
{"Compound": "CC(C)(C)c1nc(-c2cccc(NS(=O)(=O)c3c(F)cccc3F)c2F)c(-c2ccnc(N)n2)s1", "target": "RPS6KA4", "assay": "enzyme activity, inhibitor, radiometric", "conditions": "1 µM", "quantity": "remaining activity", "result": "86%"}
